Laboratory results from ChEMBL document CHEMBL4513216, “Probing the Open Global Health Chemical Diversity Library for Multistage-Active Starting Points for Next-Generation Antimalarials” (ACS Infect Dis, 2020).

Experiment: Toxicity liver stage against HepG2, at 10uM
Assay type: cell-based
Design: test concentration 10 uM, cell line HepG2-A16-CD81EGFP
Settings: human, HepG2-A16-CD81EGFP cells; read-out: INHIBITION
Procedure, shortened: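 Uninfected HepG2-A16-CD81EGFP cells, 3 × 10^3 per well, 1536-well, plated on prespotted compound at 10 μM final, parasite-free screening media added to match infected plates; puromycin 10 μM positive, DMSO 0.5% negative; run in parallel with 48 h PbLuc assay at 37 °C, 5% CO2; viability by CellTiter-Glo luminescence, normalized to controls.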

| Compound | cytotoxicity at 10 µM [%] |
| --- | --- |
| CC1CCN(Cc2cc(=O)[nH]c(=O)[nH]2)CC1 | 9.95 |
| O=C(c1cc(CC2(NCC3CCCCC3)COC2)no1)N1CCCCC1 | 5.35 |
| COCC(=O)N[C@H](C)c1onc(-c2ccc(OC)cc2)c1C(=O)O | 4.82 |
| COCCNc1ccc(-c2noc([C@@H]3CCCN3)n2)cn1 | -1.57 |
| CN(Cc1ccccc1)C(=O)Cn1nc(N2CCOCC2)ccc1=O | 9.55 |
| CCc1cc(=O)[nH]c2nnc(SCC(=O)NC(C)C)n12 | -6.93 |
| c1ccc(CN2Cc3ccnn3CC(COCc3cccnc3)C2)nc1 (stereo unspecified) | -146 |
| O=C(c1ccc(Cl)cc1)N1CCc2nc(C(=O)N3CCCC3)sc2CC1 | 8.04 |
| CCN1C(=O)C2(CCOCC2)c2cc(NC(=O)c3cnccn3)ccc21 | -2.98 |
| CCN(CC)Cc1nnc2sc(-c3cc(C(C)C)[nH]n3)nn12 | -7.02 |
| O=c1[nH]nc(-c2cccs2)c2sc(N3CCOCC3)nc12 | 9.28 |
| CN(C(=O)Cn1nc(-c2ccc(Br)cc2)ccc1=O)C1CCS(=O)(=O)C1 (stereo unspecified) | 4.38 |
| O=C(Cn1nc2c(cc1=O)CCCC2)NC(Cc1ccccc1)C(=O)O (stereo unspecified) | 2.24 |
| COC(=O)N1CCc2ccc(NC(=O)c3cn(C)nn3)cc2C1 | -1.3 |
| CC(C)n1cc(S(=O)(=O)N2CCSCC2)cn1 | 6.64 |
| COc1cc2cc(C(=O)N[C@@H](C)C(=O)O)n(C)c2c(OC)c1OC | 12.5 |
| CN(C)c1nccc(C2CCCCN2Cc2cnn3cccnc23)n1 (stereo unspecified) | 10.5 |
| COc1cccc(CN2CCCC2c2cncc(Nc3nncs3)n2)c1 (stereo unspecified) | 4.73 |
| CCN1CCCC1CNCc1cc2cc(C)c(C)cc2[nH]c1=O (stereo unspecified) | -6.69 |
| O=C(NCCc1ccc(F)cc1)C1CN(C(=O)Cn2cncn2)C1 | 3.54 |
| Cc1ccc2c(c1)C(=O)NCC1(CCN(C(=O)c3csc(C)c3)CC1)O2 | -27.7 |
| COC(=O)Cc1cn2cc(C(F)(F)F)ccc2n1 | 9.21 |
| CN1CCOC(C(=O)Nc2nc(-c3ccc(Cl)cc3)n[nH]2)C1 (stereo unspecified) | -4.34 |

| Compound | cytotoxicity at 10 µM [%] |
| --- | --- |
| O=C(C1CC1)N(CCc1ccccc1)C1CCOC1 (stereo unspecified) | -6.93 |
| N#Cc1ccc(CN2CCCCC2Cn2cncn2)c(F)c1 (stereo unspecified) | -1.34 |
| CN(C)Cc1nc(C(C)(C)NC(=O)c2nc3ccccc3s2)no1 | 8.61 |
| CCc1ncc2c(n1)CN(c1nnc(C)c(C)c1C#N)CC2 | -134 |
| Cc1oc(C)c(C(=O)NS(=O)(=O)c2ccc3c(c2)OCCCO3)c1C | 6.08 |
| CCS(=O)(=O)CC(C)N(C)C(=O)COc1ccccc1C#N (stereo unspecified) | -3.51 |
| Cc1ccccc1CS(=O)(=O)c1nnc(N2CCOCC2)s1 | -9.61 |
| O=C(NC1CC1)C1CCCN(c2cccc(C(F)(F)F)n2)C1 (stereo unspecified) | 2.43 |
| COc1cc(OC)cc(C2CCN(CC(=O)NCC(F)(F)F)C2)c1 (stereo unspecified) | 2.29 |
| COc1cc(C)nc(N2CCN(C(=O)CCc3cccs3)CC2)n1 | 5.77 |
| COC(=O)C(C)(C)NC(=O)C1CC(=O)N(CC(F)(F)F)C1 (stereo unspecified) | -141 |
| Cc1cnn(CC2CCCN2CC(=O)NCc2ccccn2)c1 (stereo unspecified) | -5 |
| CC(C)c1cc(C(=O)NC2CCN(CC(N)=O)CC2)nn1C(C)(C)C | -6.95 |
| COc1ccccc1C(NC(=O)C1CCC1)c1noc(C)n1 (stereo unspecified) | 0.338 |
| Cc1nc(CCNC(=O)NC(C)c2ccc3c(c2)OCCO3)cs1 (stereo unspecified) | -1.18 |
| COC(=O)c1ccc(CNC(C)(C)c2ccccc2OC)o1 | -0.651 |
| CC(=O)N(Cc1ccoc1)C1CCCCC1 | -2.86 |
| CC(C)Oc1ccc(C(O)CNCc2ccccc2C(F)(F)F)cc1 (stereo unspecified) | -1.71 |
| CSc1nsc(NC(=O)N(C)Cc2ccc3c(c2)OCO3)n1 | -10.4 |
| FC(F)Oc1ccc(NCc2nc(C3CC3)no2)c(OC(F)F)c1 | 4.19 |
| CC(CC(=O)Nc1ncn(CC(=O)N2CCCCCC2)n1)C1CC1 (stereo unspecified) | 5.75 |
| CC(C)(C)NC(=O)C1CSCN1C(=O)CCc1ccco1 (stereo unspecified) | -6.77 |
| NC(=O)C1CCN(CCCNC(=O)Nc2nccs2)CC1 | -0.287 |

| Compound | cytotoxicity at 10 µM [%] |
| --- | --- |
| COCCC(=O)Nc1cc(CC(C)(C)C)n[nH]1 | 3.97 |
| CN1CCN(c2ncccc2CNc2ncccc2C#N)CC1 | 15.4 |
| COc1cccc(C2CCCN2C(=O)c2cc3c([nH]c2=O)CCC3)c1 (stereo unspecified) | -12 |
| Cc1cnn(C2CN(CC(O)c3ccc(F)cc3)C2)c1 (stereo unspecified) | 11.9 |
| CC(O)CC(C)(C)CNC(=O)NCc1cccc(-n2ccnc2)c1 (stereo unspecified) | -3.34 |
| CN(C)C1CCN(C(=O)NCc2ccccc2Cn2cncn2)CC1 | -8.15 |
| CC(C)Cc1noc(CN2CCN(C(=O)c3cccc(F)c3)CC2)n1 | -5.7 |
| Cc1noc(C(C)C)c1C(=O)NS(=O)(=O)c1ccc(Cl)cc1 | -8.59 |
| COc1ccc(CNCCc2cc(F)cc3c2OCOC3)cc1O | -9.26 |
| CCn1nnc2c1C(COC)CN(Cc1ccco1)C2 (stereo unspecified) | 0.73 |
| Cc1ccc(CN2C[C@H](OCC3CCN(C)CC3)[C@H]3COC[C@H]32)o1 | 6.19 |
| O=C(NCC1Cn2nnc(-c3ccccc3)c2CO1)c1ccc[nH]1 (stereo unspecified) | -1.2 |
| Cc1cnc(C)c(N2CCC3(CCCN(C4CCOCC4)C3=O)C2)n1 (stereo unspecified) | -124 |
| Cc1cc(N2CCC3(CCC(=O)N(CC4CC4)C3)CC2)ncn1 | -7.8 |
| CC(C)Oc1cc(N2CCCC(O)C2)nc(N)n1 (stereo unspecified) | -0.796 |
| Cc1cc(C(=O)N(C)Cc2ccoc2)c(NC(=O)C(C)(C)C)s1 | 12.1 |
| Cc1ccc(C)c(NC(=O)N2C[C@H](N(C)C)C[C@H]2CO)c1 | -0.861 |
| COCc1c(C(=O)N2CCCC(N(C)Cc3ccccc3)C2)noc1C (stereo unspecified) | -16.8 |
| COc1ccccc1N1CCN(C(=O)CCc2nncn2C)C(C)C1 (stereo unspecified) | 16 |
| CCCn1cc(C(=O)N2CCCC(c3nccn3CCOC)C2)c(C)n1 (stereo unspecified) | 0.00455 |
| Cc1ncsc1CCC(=O)NCc1cc2n(n1)CCNC2 | -3.78 |
| CC(C)S(=O)(=O)N1CCOC(CCc2ccccc2)C1 (stereo unspecified) | -4.53 |
| O=c1cc(N2CCCCC2)cnn1CC(O)C(F)(F)F (stereo unspecified) | 12.3 |

| Compound | cytotoxicity at 10 µM [%] |
| --- | --- |
| O=C1CC2(CCCC2)CC(=O)N1CCn1cnnc1 | -0.54 |
| COc1ccc(-c2ncc(-c3nccn3CCN(C)C)cn2)cc1 | 1.44 |
| CN1CC2(CCN(C(=O)c3cn4cccnc4n3)CC2)CC1=O | -7.72 |
| CC(C)CN1CC2(CCN(C(=O)C(O)c3cccc(Cl)c3)CC2)CC1=O (stereo unspecified) | -1.45 |
| CN(Cc1cccc(-n2cccn2)c1)Cc1cccs1 | -7.54 |
| COC[C@@H]1CCCN1C(=O)c1cc(-c2ccc(OC)cc2)n[nH]1 | 13.2 |
| O=C(c1cnc(O)cn1)N1CCC(CN2CCOCC2)CC1 | 9.49 |
| COc1cccc(-c2cccc(-c3ccn(CC4COCCO4)n3)c2)n1 (stereo unspecified) | -3.81 |
| CCc1nc(C)c(CC(=O)N2CCC3(CC2)OCCCC3OC)c(=O)[nH]1 (stereo unspecified) | -0.506 |
| COc1cncc(-n2nc(C)c(CC(C)=O)c2C)c1 | -12.8 |
| CNC(=O)CNC(=O)CC1C(=O)NCCN1Cc1ccccc1C (stereo unspecified) | -2.88 |
| COc1ccc(-c2nc(CN(C)Cc3nncn3C)c(C)o2)c(C)c1C | -8.87 |
| O=C(CN1CCOCS1(=O)=O)NCCc1ccc(Cl)cc1 | -5.14 |
| CC(C)CN1CCN(Cc2nc3ccccc3[nH]2)[C@H]2CS(=O)(=O)C[C@H]21 | 14.4 |
| COC(=O)c1ccc2ccn(CC3CCCO3)c(=O)c2c1 (stereo unspecified) | -15.8 |
| COC1CCCN(C(=O)Nc2nc(C)n(C)n2)C1 (stereo unspecified) | 16.3 |
| CC(C)N1CCC(N2CCN(C3CCC3)CC2CCO)CC1 (stereo unspecified) | -12.5 |
| CCc1noc(-c2cccc(C(=O)O)c2)n1 | -8.24 |
| COC(=O)N1CC(C)=C(C)CN1C(=O)Nc1cccc(Cl)c1 | 0.359 |
| COc1c(C)cnc(CN2CCC(N(C)C(=O)C(C)OC)CC2)c1C (stereo unspecified) | -11.3 |
| Cc1[nH]ncc1CCCNC(=O)N1CCCC(c2nncn2C)C1 (stereo unspecified) | -7.58 |
| CC(NC(=O)CSCC#N)c1cccc(Cl)c1 (stereo unspecified) | -3.06 |
| CCN1CCN(C(=O)NCc2cc[nH]n2)CC1 | -12.7 |

| Compound | cytotoxicity at 10 µM [%] |
| --- | --- |
| Cc1nc(C)c(C(=O)NCCNC(=O)Cc2ccc(F)cc2)s1 | -5.68 |
| CC(C)n1cc(CN2CCCN(C(=O)C3CCOC3)CC2)cn1 (stereo unspecified) | -8.45 |
| N#Cc1ccccc1N1CCCN(C(=O)CCc2cccs2)CC1 | -1.27 |
| Cc1nc(C(C)C)sc1C(=O)NCCNc1ncccc1C#N | -2.55 |
| CCn1nc2c(cc1=O)CN(CC(=O)Nc1nnc(C)s1)CC2 | -18.2 |
| COc1ccc(C(C)NC(=O)Cn2ccc(=O)n(C)c2=O)cc1F (stereo unspecified) | -3.17 |
| c1cnnc(N2CCCC2CNCc2noc(C3CC3)n2)c1 (stereo unspecified) | -7.45 |
| Cc1nn(C)c(N2CCOCC2)c1CNCc1ccoc1C | -8.76 |
| CN(C(=O)c1ncn2c1CN(C)S(=O)(=O)c1ccccc1-2)C1CC1 | -131 |
| CNC(=O)[C@H]1C[C@@H]2CCN(Cc3ccncc3)C[C@H]2O1 | 10.3 |
| O=C(NCc1ccco1)[C@H]1CC[C@@H]2[C@@H](CCN2Cc2nccs2)O1 | 2.67 |
| O=C1N(c2cccnc2)CCC12CCCN(Cc1ccoc1)C2 (stereo unspecified) | -1.6 |
| O=C(NCc1cnc2n1CCN(CC1CC1)C2)C1CC1 | 5.06 |
| CCN1CCC2(CCN(Cc3nccs3)CC2)C1=O | -0.311 |
| Cc1cnc(N2CCOC3(CCCN(CC(=O)N(C)C)C3)C2)nc1 (stereo unspecified) | 8.67 |
| Cc1cc(CN2C[C@@H]3CN(C(=O)c4ccsc4)CCO[C@@H]3C2)no1 | -131 |
| c1cnc(NC[C@@H]2CCC[C@@H]3CN(Cc4csnn4)C[C@@H]32)nc1 | -126 |
| c1ccc(-c2cnc3n2CCNC32CCNCC2)cc1 | -2.2 |
| O=C(c1cc(Cl)c[nH]c1=O)N1C[C@H]2CC[C@@H](C1)N(Cc1ccccc1)C2 | -113 |
